From ChEMBL document CHEMBL3352416, “Discovery of carbohybrid-based 2-aminopyrimidine analogues as a new class of rapid-acting antimalarial agents using image-based cytological profiling assay” (J Med Chem, 2014)
Active and inactive are the calls of the source. The calls are words filed in the database; no cut-off is given here.

How the values were obtained:
[1] = test system: Plasmodium falciparum; experiment: Antimalarial activity against Plasmodium falciparum K1 by automated image mining based cytological profiling assay; type: functional, organism-based
How it was run: (§1)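 Parasite cultures in 384-well format, read by automated imaging. Infected erythrocytes detected by DAPI nuclear staining against WGA-AlexaFluor 488 host-cell stain, and viability by Mitotracker Red CMXRos. Total culture parasitaemia quantified. EC50 given as mean±SD of two independent experiments, each in duplicate.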

[2] = test system: Plasmodium falciparum; experiment: Antimalarial activity against tightly synchronized Plasmodium falciparum K1 assessed as parasite stage accumulation index at schizonts stages at 10 uM treated at 18 hrs post-invasion for continuous duration of 36 hrs by automated image mining based cytological profiling assay; type: functional
How it was run: (§2)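 Tightly synchronized cultures exposed to 10 µM final from 6 hpi (early ring), 18 hpi (late ring) or 30 hpi (mid-trophozoite) for a continuous 36 h. Erythrocytes stained with WGA-AlexaFluor 488, parasite nuclei with DAPI, functional mitochondria with Mitotracker Red CMXRos. Stages (early rings, late rings, trophozoites, schizonts) classified by nuclear spot number and size. Viable parasitaemia and stage accumulation index obtained by automated image analysis.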

[3] = test system: Plasmodium falciparum; experiment: Antimalarial activity against tightly synchronized Plasmodium falciparum K1 assessed as parasite stage accumulation index at trophozoites stages at 10 uM treated at 30 hrs post-invasion for continuous duration of 36 hrs by automated image mining based cytological profiling assay; type: functional; how it was run: as §2
[4] = test system: Plasmodium falciparum; experiment: Antimalarial activity against tightly synchronized Plasmodium falciparum K1 assessed as parasite stage accumulation index at schizonts stages at 10 uM treated at 30 hrs post-invasion for continuous duration of 36 hrs by automated image mining based cytological profiling assay; type: functional; how it was run: as §2
[5] = test system: Plasmodium falciparum; experiment: Antimalarial activity against Plasmodium falciparum W2 by automated image mining based cytological profiling assay; type: functional, organism-based; how it was run: as §1
[6] = test system: Plasmodium falciparum; experiment: Antimalarial activity against Plasmodium falciparum HB3 by automated image mining based cytological profiling assay; type: functional; how it was run: as §1
[7] = test system: Plasmodium falciparum; experiment: Antimalarial activity against Plasmodium falciparum K1 assessed as reduction in parasite stage accumulation index at 10 uM treated at 42 hrs post-invasion for 24 hrs by automated image mining based cytological profiling assay; type: functional, organism-based
How it was run: (§3)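 Tightly synchronized cultures exposed from the 42 hpi mid-schizont point for 24 h to 10 µM final. Host cells stained with wheat germ agglutinin-AlexaFluor 488, parasite nuclei with DAPI and live-parasite mitochondria with Mitotracker Red CMXRos. Infected and viable parasitaemia and stage proportions quantified by automated image mining. Stage accumulation indices and parasitaemia reduction index derived.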

[8] = test system: Plasmodium falciparum; experiment: Antimalarial activity against Plasmodium falciparum HB3 assessed as reduction in parasite stage accumulation index at 10 uM treated at 42 hrs post-invasion for 24 hrs by automated image mining based cytological profiling assay; type: functional; how it was run: as §3
[9] = test system: Plasmodium falciparum; experiment: Antimalarial activity against Plasmodium falciparum W2 assessed as reduction in parasite stage accumulation index at 10 uM treated at 42 hrs post-invasion for 24 hrs by automated image mining based cytological profiling assay; type: functional, organism-based; how it was run: as §3
[10] = test system: Plasmodium falciparum; experiment: Antimalarial activity against Plasmodium falciparum K1 assessed as increase in schizonts parasite stage accumulation index at 10 uM treated at 42 hrs post-invasion for 24 hrs by automated image mining based cytological profiling assay; type: functional, organism-based; how it was run: as §3
[11] = test system: Plasmodium falciparum; experiment: Antimalarial activity against Plasmodium falciparum HB3 assessed as increase in schizonts parasite stage accumulation index at 10 uM treated at 42 hrs post-invasion for 24 hrs by automated image mining based cytological profiling assay; type: functional; how it was run: as §3
[12] = test system: Plasmodium falciparum; experiment: Antimalarial activity against Plasmodium falciparum W2 assessed as increase in schizonts parasite stage accumulation index at 10 uM treated at 42 hrs post-invasion for 24 hrs by automated image mining based cytological profiling assay; type: functional, organism-based; how it was run: as §3
[13] = test system: Plasmodium falciparum; experiment: Antimalarial activity against tightly synchronized Plasmodium falciparum HB3 assessed as parasite stage accumulation index at late ring stages at 10 uM treated at 6 hrs post-invasion for continuous duration of 36 hrs by automated image mining based cytological profiling assay; type: functional; how it was run: as §2
[14] = test system: Plasmodium falciparum; experiment: Antimalarial activity against tightly synchronized Plasmodium falciparum HB3 assessed as parasite stage accumulation index at trophozoites stages at 10 uM treated at 6 hrs post-invasion for continuous duration of 36 hrs by automated image mining based cytological profiling assay; type: functional; how it was run: as §2
[15] = test system: Plasmodium falciparum; experiment: Antimalarial activity against tightly synchronized Plasmodium falciparum HB3 assessed as parasite stage accumulation index at schizonts stages at 10 uM treated at 6 hrs post-invasion for continuous duration of 36 hrs by automated image mining based cytological profiling assay; type: functional; how it was run: as §2
[16] = test system: Plasmodium falciparum; experiment: Antimalarial activity against tightly synchronized Plasmodium falciparum HB3 assessed as parasite stage accumulation index at late ring stages at 10 uM treated at 18 hrs post-invasion for continuous duration of 36 hrs by automated image mining based cytological profiling assay; type: functional; how it was run: as §2
[17] = test system: Plasmodium falciparum; experiment: Antimalarial activity against tightly synchronized Plasmodium falciparum HB3 assessed as parasite stage accumulation index at trophozoites stages at 10 uM treated at 18 hrs post-invasion for continuous duration of 36 hrs by automated image mining based cytological profiling assay; type: functional; how it was run: as §2
[18] = test system: Plasmodium falciparum; experiment: Antimalarial activity against tightly synchronized Plasmodium falciparum HB3 assessed as parasite stage accumulation index at schizonts stages at 10 uM treated at 18 hrs post-invasion for continuous duration of 36 hrs by automated image mining based cytological profiling assay; type: functional; how it was run: as §2
[19] = test system: Plasmodium falciparum; experiment: Antimalarial activity against tightly synchronized Plasmodium falciparum W2 assessed as parasite stage accumulation index at early ring stages at 10 uM treated at 6 hrs post-invasion for continuous duration of 36 hrs by automated image mining based cytological profiling assay; type: functional; how it was run: as §2
[20] = test system: Plasmodium falciparum; experiment: Antimalarial activity against tightly synchronized Plasmodium falciparum W2 assessed as parasite stage accumulation index at trophozoites stages at 10 uM treated at 6 hrs post-invasion for continuous duration of 36 hrs by automated image mining based cytological profiling assay; type: functional
[21] = test system: Plasmodium falciparum; experiment: Antimalarial activity against tightly synchronized Plasmodium falciparum W2 assessed as parasite stage accumulation index at schizonts stages at 10 uM treated at 6 hrs post-invasion for continuous duration of 36 hrs by automated image mining based cytological profiling assay; type: functional; how it was run: as §2
[22] = test system: Plasmodium falciparum; experiment: Antimalarial activity against tightly synchronized Plasmodium falciparum W2 assessed as parasite stage accumulation index at late ring stages at 10 uM treated at 18 hrs post-invasion for continuous duration of 36 hrs by automated image mining based cytological profiling assay; type: functional; how it was run: as §2
[23] = test system: Plasmodium falciparum; experiment: Antimalarial activity against tightly synchronized Plasmodium falciparum W2 assessed as parasite stage accumulation index at trophozoites stages at 10 uM treated at 18 hrs post-invasion for continuous duration of 36 hrs by automated image mining based cytological profiling assay; type: functional
[24] = test system: Plasmodium falciparum; experiment: Antimalarial activity against tightly synchronized Plasmodium falciparum W2 assessed as parasite stage accumulation index at trophozoites stages at 10 uM treated at 30 hrs post-invasion for continuous duration of 36 hrs by automated image mining based cytological profiling assay; type: functional; how it was run: as §2
[25] = test system: Plasmodium falciparum; experiment: Antimalarial activity against tightly synchronized Plasmodium falciparum W2 assessed as parasite stage accumulation index at schizonts stages at 10 uM treated at 30 hrs post-invasion for continuous duration of 36 hrs by automated image mining based cytological profiling assay; type: functional
[26] = test system: Plasmodium falciparum; experiment: Antimalarial activity against tightly synchronized Plasmodium falciparum K1 assessed as parasite stage accumulation index at early ring stages at 10 uM treated at 6 hrs post-invasion for continuous duration of 36 hrs by automated image mining based cytological profiling assay; type: functional; how it was run: as §2
[27] = test system: Plasmodium falciparum; experiment: Antimalarial activity against tightly synchronized Plasmodium falciparum K1 assessed as parasite stage accumulation index at trophozoites stages at 10 uM treated at 6 hrs post-invasion for continuous duration of 36 hrs by automated image mining based cytological profiling assay; type: functional
[28] = test system: Plasmodium falciparum; experiment: Antimalarial activity against tightly synchronized Plasmodium falciparum K1 assessed as parasite stage accumulation index at schizonts stages at 10 uM treated at 6 hrs post-invasion for continuous duration of 36 hrs by automated image mining based cytological profiling assay; type: functional; how it was run: as §2
[29] = test system: Plasmodium falciparum; experiment: Antimalarial activity against tightly synchronized Plasmodium falciparum K1 assessed as parasite stage accumulation index at late ring stages at 10 uM treated at 18 hrs post-invasion for continuous duration of 36 hrs by automated image mining based cytological profiling assay; type: functional; how it was run: as §2
[30] = test system: Plasmodium falciparum; experiment: Antimalarial activity against tightly synchronized Plasmodium falciparum K1 assessed as parasite stage accumulation index at trophozoites stages at 10 uM treated at 18 hrs post-invasion for continuous duration of 36 hrs by automated image mining based cytological profiling assay; type: functional; how it was run: as §2
[31] = test system: Plasmodium falciparum; experiment: Antimalarial activity against tightly synchronized Plasmodium falciparum HB3 assessed as parasite stage accumulation index at early ring stages at 10 uM treated at 6 hrs post-invasion for continuous duration of 36 hrs by automated image mining based cytological profiling assay; type: functional
[32] = test system: Plasmodium falciparum; experiment: Antimalarial activity against tightly synchronized Plasmodium falciparum HB3 assessed as parasite stage accumulation index at schizonts stages at 10 uM treated at 30 hrs post-invasion for continuous duration of 36 hrs by automated image mining based cytological profiling assay; type: functional
[33] = test system: Plasmodium falciparum; experiment: Antimalarial activity against tightly synchronized Plasmodium falciparum W2 assessed as parasite stage accumulation index at late ring stages at 10 uM treated at 6 hrs post-invasion for continuous duration of 36 hrs by automated image mining based cytological profiling assay; type: functional
[34] = test system: Plasmodium falciparum; experiment: Antimalarial activity against tightly synchronized Plasmodium falciparum W2 assessed as parasite stage accumulation index at schizonts stages at 10 uM treated at 18 hrs post-invasion for continuous duration of 36 hrs by automated image mining based cytological profiling assay; type: functional
[35] = test system: Plasmodium falciparum; experiment: Antimalarial activity against tightly synchronized Plasmodium falciparum K1 assessed as parasite stage accumulation index at late ring stages at 10 uM treated at 6 hrs post-invasion for continuous duration of 36 hrs by automated image mining based cytological profiling assay; type: functional

`COc1ccc(O[C@@H]([C@H](Oc2ccc(OC)cc2)c2cnn(C)c2)[C@@H](COC(c2ccccc2)(c2ccccc2)c2ccccc2)OS(C)(=O)=O)cc1` was tested. Which EC50 [1] did it give?
Its EC50 is 0.237 µM.

How did the EC50 [1] turn out when `COc1ccc(CO[C@H]([C@H](COCc2ccccc2)N=[N+]=[N-])[C@H](OCc2ccc(OC)cc2)c2cnc(N(C)C)nc2)cc1` was run?
The EC50 was 1.2 µM.

For `COc1ccc(CO[C@@H]([C@H](O)COC(c2ccccc2)(c2ccccc2)c2ccccc2)[C@H](OCc2ccc(OC)cc2)c2cnc(N(C)C)nc2)cc1`, which EC50 [1] is on record?
Its EC50 is 0.2 µM.

How did the EC50 [1] turn out when `COc1ccc(CO[C@H]([C@H](COS(C)(=O)=O)N=[N+]=[N-])[C@H](OCc2ccc(OC)cc2)c2cnc(N(C)C)nc2)cc1` was run?
The EC50 was 11.7 µM.

Which results are given for `C[C@@H]1CC[C@H]2[C@@H](C)C(=O)O[C@@H]3O[C@@]4(C)CC[C@@H]1[C@]32OO4` [ARTEMISININ]?
Activity [2]: 0.26; Activity [3]: 1.09; Activity [4]: 0.31; EC50 [1]: 0.003 µM; EC50 [5]: 0.011 µM; EC50 [6]: 0.018 µM; inhibition [7]: Active; inhibition [8]: Active; inhibition [9]: Active; inhibition [10]: Active; inhibition [11]: Active; inhibition [12]: Active; Activity [13]: 3.53; Activity [14]: 0.37; Activity [15]: 0.11; Activity [16]: 4.4; Activity [17]: 1.06; Activity [18]: 0.47; Activity [19]: 2.06; Activity [20]: 0.81; Activity [21]: 0.47; Activity [22]: 2.01; Activity [23]: 1.06; Activity [24]: 1.51; Activity [25]: 1.05; Activity [26]: 1.96; Activity [27]: 0.51; Activity [28]: 0.17; Activity [29]: 2.52; Activity [30]: 0.7

For `COc1ccc(CO[C@@H]([C@H](COCc2ccccc2)N=[N+]=[N-])[C@H](OCc2ccc(OC)cc2)c2cnc(N(C)C)nc2)cc1`, which EC50 [1] is on record?
The EC50 was 1.42 µM.

With `CCN(CC)CCCC(C)Nc1ccnc2cc(Cl)ccc12` (configuration not stated) [CHLOROQUINE] as the compound, how does the Activity [2] read?
The Activity was 0.37.

And the Activity [3]?
Its Activity is 0.75.

What about the Activity [4] of the same compound?
The Activity was 0.56.

And the EC50 [1]?
Its EC50 is 0.208 µM.

What about the EC50 [5] of the same compound?
The EC50 was 0.221 µM.

And the EC50 [6]?
Its EC50 is 0.033 µM.

What about the Activity [31] of the same compound?
Its Activity is 1.82.

What about the Activity [13] of the same compound?
Its Activity is 3.05.

What about the Activity [14] of the same compound?
Its Activity is 0.52.

And the Activity [15]?
The Activity was 0.2.

And the Activity [16]?
Its Activity is 2.17.

And the Activity [17]?
Its Activity is 1.85.

And the Activity [18]?
Its Activity is 0.82.

And the Activity [32]?
Its Activity is 1.83.

What about the Activity [19] of the same compound?
Its Activity is 1.78.

And the Activity [33]?
Its Activity is 1.51.

And the Activity [20]?
The Activity was 0.65.

What about the Activity [21] of the same compound?
The Activity was 0.53.

And the Activity [22]?
Its Activity is 1.82.

And the Activity [34]?
Its Activity is 1.64.

What about the Activity [24] of the same compound?
Its Activity is 1.26.

And the Activity [26]?
Its Activity is 1.72.

What about the Activity [35] of the same compound?
The Activity was 1.62.

What about the Activity [28] of the same compound?
Its Activity is 0.25.

And the Activity [29]?
Its Activity is 1.38.

What about the Activity [30] of the same compound?
The Activity was 1.22.

How did the EC50 [1] turn out when `COc1ccc(CO[C@@H]([C@H](CO)N=[N+]=[N-])[C@H](OCc2ccc(OC)cc2)c2cnc(N(C)C)nc2)cc1` was run?
Its EC50 is 5.45 µM.
